Measured values reported in ChEMBL document CHEMBL5247575 (J Med Chem, 2018).

What follows are compounds tested on Acinetobacter baumannii (assay: Synergistic antibacterial activity against Acinetobacter baumannii PR440 producing OXA-23/24/40 assessed as cefepime MIC at 4 ug/ml by broth microdilution method). Settings: dose 4 µg/ml.
Format: functional
`O=C(NNC(=O)[C@@H]1CC[C@@H]2CN1C(=O)N2OS(=O)(=O)O)[C@@H]1CCCNC1` [ZIDEBACTAM] gave an MIC of 16 µg/mL.

Each compound was assayed on Acinetobacter baumannii (assay: Synergistic antibacterial activity against Acinetobacter baumannii PR474 producing OXA-23/24/40 assessed as meropenem MIC at 8 ug/ml by broth microdilution method). Settings: dose 8 µg/ml.
Format: functional
In the case of `O=C(NNC(=O)[C@@H]1CC[C@@H]2CN1C(=O)N2OS(=O)(=O)O)[C@@H]1CCCNC1` [ZIDEBACTAM], the MIC is reported as over 16 µg/mL.

Each compound was assayed on Klebsiella pneumoniae (assay: Synergistic antibacterial activity against Klebsiella pneumoniae jefferson 1773 producing OXA-181 assessed as cefepime MIC at 4 ug/ml by broth microdilution method). Settings: dose 4 µg/ml.
Format: functional
With `O=C(NNC(=O)[C@@H]1CC[C@@H]2CN1C(=O)N2OS(=O)(=O)O)[C@@H]1CCCNC1` [ZIDEBACTAM] the MIC was at most 0.12 µg/mL.

The compounds below were run on Acinetobacter baumannii (assay: Synergistic antibacterial activity against Acinetobacter baumannii PR381 producing OXA-24/40 assessed as meropenem MIC at 4 ug/ml by broth microdilution method). Settings: dose 4 µg/ml.
Format: functional
`O=C(NNC(=O)[C@@H]1CC[C@@H]2CN1C(=O)N2OS(=O)(=O)O)[C@@H]1CCCNC1` [ZIDEBACTAM] was tested, and the MIC was over 16 µg/mL.

Each compound was assayed on Pseudomonas aeruginosa (assay: Synergistic antibacterial activity against Pseudomonas aeruginosa 839 assessed as meropenem MIC at 8 ug/ml by broth microdilution method). Settings: dose 8 µg/ml.
Format: functional
For `O=C(NNC(=O)[C@@H]1CC[C@@H]2CN1C(=O)N2OS(=O)(=O)O)[C@@H]1CCCNC1` [ZIDEBACTAM], the MIC was at most 0.12 µg/mL.

These compounds were tested on Klebsiella pneumoniae (assay: Synergistic antibacterial activity against Klebsiella pneumoniae 935/1884 producing KPC-3 assessed as meropenem MIC at 4 ug/ml by broth microdilution method). Settings: dose 4 µg/ml.
Format: functional
Compound `O=C(NNC(=O)[C@@H]1CC[C@@H]2CN1C(=O)N2OS(=O)(=O)O)[C@@H]1CCCNC1` [ZIDEBACTAM] has an MIC of at most 0.12 µg/mL.

These compounds were tested on Klebsiella pneumoniae (assay: Synergistic antibacterial activity against Klebsiella pneumoniae 1354/2241 producing KPC-3 assessed as cefepime MIC at 4 ug/ml by broth microdilution method). Settings: dose 4 µg/ml.
Format: functional
Procedure, shortened: (§1)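 Broth microdilution per CLSI guidelines, using custom frozen panels. […] Each partner drug was also tested alone. MICs were run in triplicate and the modal value is reported.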
With `O=C(NNC(=O)[C@@H]1CC[C@@H]2CN1C(=O)N2OS(=O)(=O)O)[C@@H]1CCCNC1` [ZIDEBACTAM] the MIC was at most 0.12 µg/mL.

Each compound was assayed on Escherichia coli (assay: Synergistic antibacterial activity against Escherichia coli DH10B transfected with pBC SK (-) KPC-3 assessed as cefepime MIC at 8 ug/ml by broth microdilution method). Settings: dose 8 µg/ml.
Format: functional
`O=C(NNC(=O)[C@@H]1CC[C@@H]2CN1C(=O)N2OS(=O)(=O)O)[C@@H]1CCCNC1` [ZIDEBACTAM] was tested, and the MIC was at most 0.12 µg/mL.

The compounds below were run on Acinetobacter baumannii (assay: Synergistic antibacterial activity against Acinetobacter baumannii PR323 producing OXA-24/40 assessed as meropenem MIC at 4 ug/ml by broth microdilution method). Settings: dose 4 µg/ml.
Format: functional
Compound `O=C(NNC(=O)[C@@H]1CC[C@@H]2CN1C(=O)N2OS(=O)(=O)O)[C@@H]1CCCNC1` [ZIDEBACTAM] has an MIC of over 16 µg/mL.

These compounds were tested on Klebsiella pneumoniae (assay: Synergistic antibacterial activity against Klebsiella pneumoniae 901/1860 producing KPC-3 assessed as meropenem MIC at 8 ug/ml by broth microdilution method). Settings: dose 8 µg/ml.
Format: functional
Compound `O=C(NNC(=O)[C@@H]1CC[C@@H]2CN1C(=O)N2OS(=O)(=O)O)[C@@H]1CCCNC1` [ZIDEBACTAM] has an MIC of at most 0.12 µg/mL.

The compounds below were run on Klebsiella pneumoniae (assay: Synergistic antibacterial activity against Klebsiella pneumoniae 761/1723 producing KPC-3 assessed as cefepime MIC at 8 ug/ml by broth microdilution method). Settings: dose 8 µg/ml.
Format: functional
Procedure, shortened: as §1
Work on `O=C(NNC(=O)[C@@H]1CC[C@@H]2CN1C(=O)N2OS(=O)(=O)O)[C@@H]1CCCNC1` [ZIDEBACTAM] yielded an MIC of at most 0.12 µg/mL.

Each compound was assayed on Escherichia coli (assay: Synergistic antibacterial activity against Escherichia coli DH10B transfected with pBC SK (-) OXA-48 assessed as cefepime MIC at 4 ug/ml by broth microdilution method). Settings: dose 4 µg/ml.
Format: functional
Procedure, shortened: as §1
`O=C(NNC(=O)[C@@H]1CC[C@@H]2CN1C(=O)N2OS(=O)(=O)O)[C@@H]1CCCNC1` [ZIDEBACTAM] was tested, and the MIC was at most 0.12 µg/mL.

What follows are compounds tested on Klebsiella pneumoniae (assay: Synergistic antibacterial activity against Klebsiella pneumoniae 761/1723 producing KPC-3 assessed as cefepime MIC at 4 ug/ml by broth microdilution method). Settings: dose 4 µg/ml.
Format: functional
Procedure, shortened: as §1
`O=C(NNC(=O)[C@@H]1CC[C@@H]2CN1C(=O)N2OS(=O)(=O)O)[C@@H]1CCCNC1` [ZIDEBACTAM] gave an MIC of at most 0.12 µg/mL.

Each compound was assayed on Klebsiella pneumoniae (assay: Synergistic antibacterial activity against Klebsiella pneumoniae 1398/2291 producing KPC-3 assessed as cefepime MIC at 8 ug/ml by broth microdilution method). Settings: dose 8 µg/ml.
Format: functional
Procedure, shortened: as §1
With `O=C(NNC(=O)[C@@H]1CC[C@@H]2CN1C(=O)N2OS(=O)(=O)O)[C@@H]1CCCNC1` [ZIDEBACTAM] the MIC was at most 0.12 µg/mL.

Each compound was assayed on Bacteria (assay: Inhibition of bacteria KPC-2 assessed as half life using nitrocefin as substrate). Settings: not given.
In the case of `O=C(NNC(=O)[C@@H]1CC[C@@H]2CN1C(=O)N2OS(=O)(=O)O)[C@@H]1CCCNC1` [ZIDEBACTAM], the T1/2 is reported as 29 min.

What follows are compounds tested on Acinetobacter baumannii (assay: Synergistic antibacterial activity against Acinetobacter baumannii PR440 producing OXA-23/24/40 assessed as cefepime MIC at 8 ug/ml by broth microdilution method). Settings: dose 8 µg/ml.
Format: functional
Compound `O=C(NNC(=O)[C@@H]1CC[C@@H]2CN1C(=O)N2OS(=O)(=O)O)[C@@H]1CCCNC1` [ZIDEBACTAM] has an MIC of over 16 µg/mL.

The compounds below were run on Klebsiella pneumoniae (assay: Synergistic antibacterial activity against Klebsiella pneumoniae 1354/2241 producing KPC-3 assessed as meropenem MIC at 4 ug/ml by broth microdilution method). Settings: dose 4 µg/ml.
Format: functional
Procedure, shortened: as §1
`O=C(NNC(=O)[C@@H]1CC[C@@H]2CN1C(=O)N2OS(=O)(=O)O)[C@@H]1CCCNC1` [ZIDEBACTAM] gave an MIC of at most 0.12 µg/mL.

Each compound was assayed on Acinetobacter baumannii (assay: Synergistic antibacterial activity against Acinetobacter baumannii PR363 producing OXA-23 assessed as meropenem MIC at 8 ug/ml by broth microdilution method). Settings: dose 8 µg/ml.
Format: functional
Work on `O=C(NNC(=O)[C@@H]1CC[C@@H]2CN1C(=O)N2OS(=O)(=O)O)[C@@H]1CCCNC1` [ZIDEBACTAM] yielded an MIC of over 16 µg/mL.
